Laboratory results: article PMC9924434 (International journal of pharmaceutics, 2023)

What was measured:
[1] = Solubility of DK-I-60-3 in lipid mixtures; format: physicochemical
How it was run: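 DSC on bulk and melted-then-solidified Softisan 154 and on Softisan 154–lecithin mixtures, blank or with 1.0% or 1.5% test compound. Crystallinity index = mixture enthalpy / untreated Softisan 154 enthalpy × 100. PLM: melted mixture dropped onto heated slide, covered, solidified quickly at room temperature, imaged at 400× with crossed polarizers and ¼λ plate. Triplicates, mean ± SD.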

[2] = ref Mitrović et al., 2021; cited from earlier work

saturation solubility of DK-I-60-3 in the lipid mixture ([1]; Softisan 154 + lecithin (30%) lipid mixture, by DSC and PLM): 1.0%
DK-I-60-3 solubilized by the lipid matrix ([1]; mixture of solid (Softisan 154) and liquid (medium chain triglycerides) lipid, preliminary studies): < 0.5%
SMILES: [2H]C([2H])([2H])Oc1ccc(-n2nc3c4ccc(OC([2H])([2H])[2H])cc4[nH]cc-3c2=O)cc1 [DK-I-60-3, 7-methoxy-d3-2-(4-methoxy-d3-phenyl)-2,5-dihydro-3Hpyrazolo[4,3-c]quinolin-3-one]
solubility in common organic solvents [2]: very slightly or slightly soluble
solubility in water and oils commonly used for pharmaceutical formulations [2]: practically insoluble
